Key:
[1] = target: T1, Indoleamine 2,3-dioxygenase 1 (Homo sapiens, UniProt P14902); test: Inhibition of recombinant human N-terminus IDO1 expressed in Escherichia coli assessed as N-formylkynurenine formation at 1 uM using L-tryptophan as substrate measured after 180 mins by UV absorbance based assay
Target sequence in this assay (P14902 whole entry, looked up): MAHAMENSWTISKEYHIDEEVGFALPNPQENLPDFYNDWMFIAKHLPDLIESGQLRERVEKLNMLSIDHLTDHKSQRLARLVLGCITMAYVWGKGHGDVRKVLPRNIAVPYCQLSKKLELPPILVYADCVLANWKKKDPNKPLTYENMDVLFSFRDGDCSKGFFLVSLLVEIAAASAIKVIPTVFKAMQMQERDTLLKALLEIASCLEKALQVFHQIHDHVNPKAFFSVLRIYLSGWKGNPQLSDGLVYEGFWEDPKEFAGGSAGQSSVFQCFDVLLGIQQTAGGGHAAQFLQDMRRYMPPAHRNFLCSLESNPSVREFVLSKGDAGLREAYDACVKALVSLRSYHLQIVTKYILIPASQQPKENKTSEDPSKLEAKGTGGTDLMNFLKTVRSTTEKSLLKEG

[2] = target: T1, Indoleamine 2,3-dioxygenase 1; test: Inhibition of recombinant human N-terminus IDO1 expressed in Escherichia coli assessed as N-formylkynurenine formation at 10 uM using L-tryptophan as substrate measured after 180 mins by UV absorbance based assay
Method in brief: (§1)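 Human N-terminal IDO1 expressed in E. coli, Ni affinity-purified; 40 nmol/L enzyme with 900 μmol/L tryptophan plus coupled reaction components in IDO1 assay buffer, 0.5% DMSO final, room temperature, 180 min. N-formylkynurenine read by UV absorbance at 321 nm. Blank lacks enzyme; positive control lacks inhibitor.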
Target sequence in this assay (P14902 whole entry, looked up): as above

[3] = target: T1, Indoleamine 2,3-dioxygenase 1; test: Inhibition of recombinant human N-terminus IDO1 expressed in Escherichia coli assessed as N-formylkynurenine formation at 100 uM using L-tryptophan as substrate measured after 180 mins by UV absorbance based assay; method in brief: as §1
Target sequence in this assay (P14902 whole entry, looked up): as above

[4] = target: T1, Indoleamine 2,3-dioxygenase 1; test: Inhibition of recombinant human N-terminus IDO1 expressed in Escherichia coli assessed as N-formylkynurenine formation using L-tryptophan as substrate measured after 180 mins by UV absorbance based assay
Method in brief: (§2)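 E. coli-expressed, Ni affinity-purified human N-terminal IDO1 at 40 nmol/L with 900 μmol/L tryptophan, coupled reaction components, 0.5% DMSO final, room temperature, 180 min; N-formylkynurenine read at 321 nm. Duplicates per concentration; % activity relative to no-inhibitor control, fitted by sigmoidal dose-response nonlinear regression; IC50 at half-maximal activity.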
Target sequence in this assay (P14902 whole entry): as the sequence (P14902 whole entry, looked up) above

[5] = target: T1, Indoleamine 2,3-dioxygenase 1; test: Inhibition of recombinant human N-terminus IDO1 expressed in Escherichia coli assessed as residual activity at -8.8 log[compound]/M using L-tryptophan as substrate measured after 180 mins by UV absorbance based assay relative to control; method in brief: as §2
Target sequence in this assay (P14902 whole entry, looked up): as above

[6] = target: T1, Indoleamine 2,3-dioxygenase 1; test: Inhibition of recombinant human N-terminus IDO1 expressed in Escherichia coli assessed as residual activity at -8.3 log[compound]/M using L-tryptophan as substrate measured after 180 mins by UV absorbance based assay relative to control; method in brief: as §2
Target sequence in this assay (P14902 whole entry, looked up): as above

[7] = target: T1, Indoleamine 2,3-dioxygenase 1; test: Inhibition of recombinant human N-terminus IDO1 expressed in Escherichia coli assessed as residual activity at -7.8 log[compound]/M using L-tryptophan as substrate measured after 180 mins by UV absorbance based assay relative to control; method in brief: as §2
Target sequence in this assay (P14902 whole entry, looked up): as above

[8] = target: T1, Indoleamine 2,3-dioxygenase 1; test: Inhibition of recombinant human N-terminus IDO1 expressed in Escherichia coli assessed as residual activity at -7.3 log[compound]/M using L-tryptophan as substrate measured after 180 mins by UV absorbance based assay relative to control; method in brief: as §2
[9] = target: T1, Indoleamine 2,3-dioxygenase 1; test: Inhibition of recombinant human N-terminus IDO1 expressed in Escherichia coli assessed as residual activity at -6.9 log[compound]/M using L-tryptophan as substrate measured after 180 mins by UV absorbance based assay relative to control; method in brief: as §2
[10] = target: T1, Indoleamine 2,3-dioxygenase 1; test: Inhibition of recombinant human N-terminus IDO1 expressed in Escherichia coli assessed as residual activity at -6.4 log[compound]/M using L-tryptophan as substrate measured after 180 mins by UV absorbance based assay relative to control; method in brief: as §2
[11] = target: T1, Indoleamine 2,3-dioxygenase 1; test: Inhibition of recombinant human N-terminus IDO1 expressed in Escherichia coli assessed as residual activity at -5.9 log[compound]/M using L-tryptophan as substrate measured after 180 mins by UV absorbance based assay relative to control; method in brief: as §2
[12] = target: T1, Indoleamine 2,3-dioxygenase 1; test: Inhibition of recombinant human N-terminus IDO1 expressed in Escherichia coli assessed as residual activity at -5.4 log[compound]/M using L-tryptophan as substrate measured after 180 mins by UV absorbance based assay relative to control; method in brief: as §2
[13] = target: T1, Indoleamine 2,3-dioxygenase 1; test: Inhibition of recombinant human N-terminus IDO1 expressed in Escherichia coli assessed as residual activity at -5 log[compound]/M using L-tryptophan as substrate measured after 180 mins by UV absorbance based assay relative to control; method in brief: as §2
[14] = target: T1, Indoleamine 2,3-dioxygenase 1; test: Inhibition of recombinant human N-terminus IDO1 expressed in Escherichia coli assessed as residual activity at -4.5 log[compound]/M using L-tryptophan as substrate measured after 180 mins by UV absorbance based assay relative to control; method in brief: as §2

Row | Compound | inhibition [1] [%] | inhibition [2] [%] | inhibition [3] [%] | other results
1 | Cc1ccc(CNc2cc(Br)cc3[nH]ncc23)cc1 |  | 20 | 84 | 
2 | O=C(O)c1cccc(COc2cc(Br)cc3[nH]ncc23)c1 |  | 7 | 40 | 
3 | O=C(O)c1cccc(CNc2ncnc3[nH]ncc23)c1 | 2 | 2 | 7 | 
4 | Clc1ccc(CNc2cc(Br)cc3[nH]ncc23)cc1 |  | 42 | 100 | 
5 | O=C(CNc1cc(Br)cc2[nH]ncc12)NC1CCOCC1 | 4 | 8 | 34 | 
6 | O=C(O)c1cc(CNc2cc(Br)cc3[nH]ncc23)ccc1O |  | 38 | 88 | 
7 | Brc1cc(NCc2ccccc2)c2cn[nH]c2c1 |  | 37 | 100 | 
8 | Oc1ccc(CNc2cc(Br)cc3[nH]ncc23)cc1 |  | 70 | 100 | IC50 [4]: 5.3 µM; Activity [5]: 92%; Activity [6]: 91%; Activity [7]: 91%; Activity [8]: 88%; Activity [9]: 87%; Activity [10]: 82%; Activity [11]: 71%; Activity [12]: 51%; Activity [13]: 26%; Activity [14]: 9%
9 | O=C(O)c1ccc(CNc2ncnc3[nH]ncc23)cc1 | 3 | 3 | 9 | 
10 | Cc1nc(NCc2ccc(C(=O)O)cc2)c2cn[nH]c2n1 | 3 | 5 | 37 | 
11 | O=C(O)c1ccc(CNc2cccc3[nH]ncc23)cc1 |  | 1 | 24 | 
12 | Oc1ccccc1CNc1cc(Br)cc2[nH]ncc12 |  | 41 | 100 | 
13 | Cc1nc(NCc2cccc(C(=O)O)c2)c2cn[nH]c2n1 | 3 | 5 | 32 | 
14 | NS(=O)(=O)NCCNc1nonc1/C(=N/O)Nc1ccc(F)c(Br)c1 |  | 100 |  | 

More lines, main results first:

Row | inhibition [1] [%] | inhibition [2] [%] | inhibition [3] [%] | Compound | other results
15 | 3 | 12 | 37 | O=C(CNc1cc(Br)cc2[nH]ncc12)Nc1ccc(C(=O)O)cc1 | 
16 |  | 18 | 69 | O=C(O)c1ccc(COc2cc(Br)cc3[nH]ncc23)cc1 | 
17 |  | 27 | 79 | O=C(O)Cc1ccc(CNc2cc(Br)cc3[nH]ncc23)cc1 | 
18 |  | 21 | 74 | O=C(O)c1cccc(CNc2cc(Br)cc3[nH]ncc23)c1 | 
19 |  | 31 | 73 | O=C(O)c1ccc(C(O)CNc2cc(Br)cc3[nH]ncc23)cc1 (centres undefined) | 
20 |  | 19 | 68 | O=C(O)c1ccc(C(CO)Nc2cc(Br)cc3[nH]ncc23)cc1 (centres undefined) | 
21 | 19 | 49 to 58 | 91 to 94 | O=C(O)c1ccc(CNc2cc(Br)cc3[nH]ncc23)cc1 | 
